# Compound activity: PubChem BioAssay, Sanford-Burnham Center for Chemical Genomics
# CCR6 antag: CCR6 receptor antagonists, primary screen, cell-based, CHO-K1, luminescence, beta-arrestin, uHTS. inhibition, % at 20 µM. actives 0.49% (n = 340,000). C-C chemokine receptor type 6 (Homo sapiens), P51684. CHO-K1 CCR6 PathHunter beta-arrestin, CCL20-stimulated;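 active means compounds whose inhibition of the agonist-driven luminescence signal at 20 µM reaches about 50%, limit read from the data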;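 further: cells stimulated with CCL20 at 14 nM final; plate controls were DMSO with CCL20 for no effect and DMSO without agonist for full effect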
# Target sequence (P51684 whole entry, looked up): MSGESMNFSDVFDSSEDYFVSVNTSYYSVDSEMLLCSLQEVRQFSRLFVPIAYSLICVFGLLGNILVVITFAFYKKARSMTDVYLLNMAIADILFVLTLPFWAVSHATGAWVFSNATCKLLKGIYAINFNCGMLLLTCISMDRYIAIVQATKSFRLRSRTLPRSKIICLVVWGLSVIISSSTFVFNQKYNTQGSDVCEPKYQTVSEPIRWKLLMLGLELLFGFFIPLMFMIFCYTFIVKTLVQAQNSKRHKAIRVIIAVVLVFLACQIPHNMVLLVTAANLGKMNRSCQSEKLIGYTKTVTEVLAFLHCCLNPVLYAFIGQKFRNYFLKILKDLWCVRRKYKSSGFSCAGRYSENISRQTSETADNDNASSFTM
# APJ antagonist: antagonists of human apelin receptor APJ, primary screen, CHO-K1 cells, beta-arrestin complementation, luminescence; AID 2521, 2010; inhibition, % at 20 µM; P35414; actives 0.32% (n = 330,000);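 active means inhibition above about 40% at 20 µM, limit read from the data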;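 further: cells challenged with 10 nM apelin-13 agonist together with compound; plate controls were apelin-13 plus DMSO wells for no effect and DMSO wells lacking apelin-13 for full effect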
# APJ ag: agonists of human apelin receptor APJ, primary screen, CHO-K1 cells, PathHunter beta-arrestin, luminescence; AID 2520, 2010; actives 0.11% (n = 330,000); 0% DMSO wells, 100% apelin; activation, % at 20 µM;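 active means activation more than six SD over the plate average, tested at 20 µM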;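 further: 0% = DMSO alone and 100% = apelin-13 at 10 nM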
#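 Material: engineered CHO-K1 APJ arrestin reporter cells; amount: 1000 CHO-K1 reporter cells seeded per well; incubation: compound stimulation 90 min at 25 °C, detection 60 min; signal: luminescent beta-gal fragment complementation, chemiluminescent substrate; read-out basis: APJ agonist activity; controls: DMSO-only wells as negative, 10 nM Apelin-13 as positive control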
# CXCR6 inh: CXCR6 receptor inhibitors, primary screen, cell-based, beta-arrestin, luminescence, CHO-K1 PathHunter, 1536-well. C-X-C chemokine receptor type 6 (Homo sapiens), O00574. inhibition, % at 20 µM. actives 0.36% (n = 360,000). AID 602244, 2012; in the data active means inhibition above about 34%, passing the limit was not always enough;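 further: antagonist mode with CXCL16 agonist at 10 nM final; 0% = 10 nM CXCL16 with DMSO and 100% = unstimulated wells without agonist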
# EBI2 antag: EBI2 receptor antagonists, beta-arrestin recruitment, primary screen, cell-based, luminescence, 7a,25-OHC stimulation, uHTS; G-protein coupled receptor 183 (Homo sapiens), P32249; 7a,25-OHC stimulated; inhibition, % at 5 µM; actives 0.81% (n = 360,000); in the data active means inhibition above about 38%;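 further: enzyme fragment complementation signal reports receptor beta-arrestin coupling in cells; 0% = agonist plus DMSO wells and 100% = wells without agonist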
# Starred values were filed as active, the others as inactive; x = no result shown. A selection: hits, their analogues and other compounds. The true share with any hit is near 1.5%.
SMILES,CCR6 antag,APJ antagonist,APJ ag,CXCR6 inh,EBI2 antag
CC[C@H]1c2[nH]c3ccccc3c2C[C@H]2C(=O)N(c3ccc(F)cc3)C(=O)N21,-1.3,-11.5,3.0,-8.2,48.0*
Cc1nn(-c2ccccc2)c(Cl)c1CN(C(=O)CCl)c1cccc2ccccc12,18.0,13.8,-2.6,-1.5,59.5*
C=C1CC(COc2ccc3c(C)c(Cl)c(=O)oc3c2)(c2ccccc2)OC1=O (configuration not stated),40.1,x,x,37.3*,56.0*
Cc1cc(C)c(NC(=O)c2cccs2)c(C)c1NC(=O)c1cccs1,15.7,17.1,-1.6,1.2,6.5
CN1CCc2nc(SCc3ccc(Cl)cc3)c(C#N)c(-c3cccs3)c2C1,73.9*,26.5,-0.9,x,x
COC(=O)c1ccc(NC(=S)NC(=O)c2cc(-c3ccccc3)nc3ccccc23)cc1,52.5*,34.8,-0.1,30.0,21.8
CCOc1ccc(N2CC(=O)SC2=S)cc1,18.8,11.2,1.3,2.9,12.4
NNC(=O)c1cc(-c2cccs2)nc2ccccc12,-17.3,-5.5,0.6,-27.6,-8.7
CC(=O)c1ccc(N2CCN(C(=O)c3cc4c(C)nc5ccccc5c4o3)CC2)cc1,-1.5,-13.0,3.8,-19.1,-1.6
Cc1ccccc1NC1=C/C(=N\S(=O)(=O)c2cccs2)c2ccccc2C1=O,56.1*,7.4,-2.2,32.1,18.6
CCOC(=O)/C(=C/c1ccc(N2CCC(c3ccccc3)=N2)cc1)C(C)=O,24.2,x,x,2.7,49.4*
CC(=O)OCCN(CCCn1c(-c2ccncc2)nc2ccccc21)c1nc(CN2CCCCC2)cs1,20.4,-0.8,-6.4,-7.5,0.5
Cc1ccnc(N2C(=O)c3cccc4c([N+](=O)[O-])ccc(c34)C2=O)c1,49.7,-11.5,-0.8,41.9*,27.6
C=C1C(=O)OC2CC1C(OC(C)=O)CC(C)=CCCC(C)=CCCC2(C)O (configuration not stated),x,x,x,-4.8,51.0*
Nc1c(Cl)cc2c(c1Br)Cc1ccccc1-2,-0.2,x,x,-6.6,-4.1
Cc1ccc(CN2CC(C(=O)N(Cc3nnc(-c4ccccc4Cl)o3)C3CC3)CC2=O)cc1 (configuration not stated),11.1,-7.5,-3.9,-5.9,3.3
N#CC1C(=O)NC(c2ccccc2)=CC1c1ccccc1 (configuration not stated),52.1*,x,x,22.0,-15.6
Cc1ccc(Nc2nc(-c3cccnc3)cs2)cc1Cl,-3.9,2.2,-1.3,-14.5,48.4*
S=c1nc2[nH]c3ccccc3c2n[nH]1,2.1,x,x,-7.4,2.4
FC(F)(F)c1cnc(NNC(=S)Nc2ccccc2Cl)c(Cl)c1,84.9*,37.0,1.4,81.6*,17.2
O=C(O)CC1S/C(=N/N=C/c2ccc(-c3ccc(Cl)c([N+](=O)[O-])c3)o2)NC1=O (configuration not stated),58.0*,10.0,-4.9,15.0,0.6
Cc1cc(=O)nc2c3ccccc3n(CC(=O)Nc3ccccc3Br)n12,17.7,4.8,-1.2,0.8,11.0
COc1ccc(-c2[nH]ncc2CN2CCN(C(=O)c3ccco3)CC2)cc1F,9.0,6.7,-1.9,-2.6,2.4
Cc1cccc2c1N(CCOc1ccc(C(C)(C)C)cc1)C(=O)C2=O,35.2,12.3,1.8,25.6,6.9
CCN(CC)c1ccc(/C=C2\CCC(/C=C(\C#N)C(=O)Nc3ccccc3F)=C2N2CCOCC2)cc1,91.2*,x,x,29.2,19.4
SMILES,CCR6 antag,APJ antagonist,APJ ag,CXCR6 inh,EBI2 antag
N#Cc1ccccc1Cn1cc(/C=C/[N+](=O)[O-])c2ccccc21,55.0*,-14.3,2.7,35.1,-40.3
O=[N+]([O-])c1ccc(NNC(=S)Nc2ccc(F)cc2)cc1,68.0*,21.7,-0.4,25.4,3.4
O=c1cc(-c2c(F)c(F)c(F)c(F)c2F)oc2c(F)c(F)c(F)c(F)c12,x,51.6*,-0.3,x,x
Fc1ccc(NC(=S)Nc2cccc3ccccc23)cc1,8.8,-21.1,0.4,-13.4,3.3
CN(C(=O)c1cccc(NC(=O)Cc2cccc(NC(=O)C3CCCN(C(=O)c4ccccc4)C3)c2)c1)C1CC1 (configuration not stated),-0.2,x,x,2.5,-9.1
COc1ccc(C(=O)N/C(N)=N/c2nc3ccccc3o2)cc1,-8.1,5.9,-0.6,-8.7,9.9
O=C1/C(=C\c2ccc(O)cc2)SC(=S)N1c1cccnc1,64.1*,56.9*,-10.9,49.4*,15.3
COc1ccc(N2CCN(C(=O)c3ccc(Br)cc3)CC2)c([N+](=O)[O-])c1,10.5,10.5,-1.5,1.3,71.5*
CCOc1ccc(NC(=O)c2cc3ccccc3cc2O)cc1,-2.9,-43.8,2.5,-23.2,6.3
COc1ccc(/C=N/NC(=O)CN(C)C(=O)OCc2ccccc2)cc1OC,9.6,20.2,-3.8,3.0,10.1
COc1ccc(/C=C2\CN(Cc3ccccc3)C/C(=C\c3ccc(OC)c(O)c3)C2=O)cc1O,19.5,11.1,1.6,51.6*,-7.1
CC1=C/C(=C(\c2cc(C)c(O)c(Br)c2)c2ccccc2S(=O)(=O)O)C=C(Br)C1=O,58.9*,19.3,-4.5,30.9,3.7
O=C(Nc1ccccc1SC(=O)c1ccccc1)c1ccccc1,x,x,x,-12.3,10.8
O=C(Nc1ccc(Cl)cc1)Nc1ccccc1Sc1ncc([N+](=O)[O-])s1,50.1*,7.7,-1.8,33.9,38.6
N#C/C(=C\C1=C(N2CCOCC2)C(=C\c2ccc(Cl)cc2)/CC1)C(=O)Nc1ccccc1F,31.5,x,x,11.3,14.0
O=C1C=CC(=O)N1Cc1ccccc1,106.7*,-28.4,1.9,89.6*,3.0
COc1ccc(C[C@H]2c3cc(O)c(OC)cc3CC[N+]2(C)[O-])cc1O (some centres not stated),59.0*,21.5,-11.8,29.9,-5.7
O=C(c1cccnc1)N1CCN(C/C=C/c2ccccc2)CC1,-2.6,4.8,-1.7,-9.0,6.3
COc1cc(/C=C2/CC/C(=C/c3ccc(O)c(OC)c3)C2=O)ccc1O,61.5*,1.9,-5.8,55.4*,14.8
CC1=NN(C(N)=S)C(=O)C1N=Nc1c(Cl)cc([N+](=O)[O-])cc1Cl (configuration not stated),57.5*,28.6,-3.1,39.7*,8.6
CC(C)c1cccc(C2=CC(=O)C[C@H](c3ccc(F)cc3)C2)c1,19.9,0.8,-5.3,2.2,18.1
CC(C)N1C(=O)/C(=C\c2nc3ccccc3c(=O)n2-c2ccccc2)c2ccccc21,23.6,x,x,11.9,55.5*
